Assay results taken from ChEMBL document CHEMBL5696442, “Discovery of type II inhibitors of TGFβ-activated kinase 1 (TAK1) and mitogen-activated protein kinase kinase kinase kinase 2 (MAP4K2)” (J Med Chem, 2015).

How the values were obtained:
Type in all cases: cell-based
[1] = biological target: Phosphatidylinositol 4-kinase beta (Homo sapiens) (UniProt Q9UBF8); experiment: Inhibition of PI4KB ATP labeling site harbouring VPHTQAVVLNSKDK in human A-375 cells at 0.5 uM by KiNativ Profiling analysis relative to control
[2] = biological target: MAP/microtubule affinity-regulating kinase 3 (Homo sapiens) (UniProt P27448); experiment: Inhibition of MARK3 Lys1 labeling site in human A-375 cells at 5 uM by KiNativ Profiling analysis relative to control
[3] = biological target: RAF proto-oncogene serine/threonine-protein kinase (Homo sapiens, UniProt P04049); experiment: Inhibition of RAF1 Lys2 labeling site in human A-375 cells at 0.5 uM by KiNativ Profiling analysis relative to control
RAF proto-oncogene serine/threonine-protein kinase, sequence (P04049 whole entry): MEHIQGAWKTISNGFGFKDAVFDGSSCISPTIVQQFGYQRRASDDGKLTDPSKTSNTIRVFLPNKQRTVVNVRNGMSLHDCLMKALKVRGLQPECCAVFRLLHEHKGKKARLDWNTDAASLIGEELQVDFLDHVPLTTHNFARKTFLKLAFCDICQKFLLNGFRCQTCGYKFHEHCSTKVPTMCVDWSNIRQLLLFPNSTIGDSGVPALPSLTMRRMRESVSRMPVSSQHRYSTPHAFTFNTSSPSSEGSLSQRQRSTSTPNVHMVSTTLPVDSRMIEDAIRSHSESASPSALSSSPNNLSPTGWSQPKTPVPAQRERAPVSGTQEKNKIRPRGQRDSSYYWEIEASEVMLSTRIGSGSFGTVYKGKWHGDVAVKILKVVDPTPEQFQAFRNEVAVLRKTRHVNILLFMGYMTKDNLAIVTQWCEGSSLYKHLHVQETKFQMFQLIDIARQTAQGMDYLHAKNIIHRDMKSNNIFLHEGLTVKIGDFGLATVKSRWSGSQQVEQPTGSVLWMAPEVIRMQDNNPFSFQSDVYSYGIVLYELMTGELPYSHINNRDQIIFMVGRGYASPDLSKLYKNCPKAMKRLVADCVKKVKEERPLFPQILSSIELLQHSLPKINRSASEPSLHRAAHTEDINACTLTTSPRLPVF

[4] = biological target: Calcium/calmodulin-dependent protein kinase kinase 2 (Homo sapiens) (UniProt Q96RR4); experiment: Inhibition of CaMKK2 Lys2 labeling site in human A-375 cells at 5 uM by KiNativ Profiling analysis relative to control
Calcium/calmodulin-dependent protein kinase kinase 2 (Homo sapiens), sequence (Q96RR4 2-588 limits assumed): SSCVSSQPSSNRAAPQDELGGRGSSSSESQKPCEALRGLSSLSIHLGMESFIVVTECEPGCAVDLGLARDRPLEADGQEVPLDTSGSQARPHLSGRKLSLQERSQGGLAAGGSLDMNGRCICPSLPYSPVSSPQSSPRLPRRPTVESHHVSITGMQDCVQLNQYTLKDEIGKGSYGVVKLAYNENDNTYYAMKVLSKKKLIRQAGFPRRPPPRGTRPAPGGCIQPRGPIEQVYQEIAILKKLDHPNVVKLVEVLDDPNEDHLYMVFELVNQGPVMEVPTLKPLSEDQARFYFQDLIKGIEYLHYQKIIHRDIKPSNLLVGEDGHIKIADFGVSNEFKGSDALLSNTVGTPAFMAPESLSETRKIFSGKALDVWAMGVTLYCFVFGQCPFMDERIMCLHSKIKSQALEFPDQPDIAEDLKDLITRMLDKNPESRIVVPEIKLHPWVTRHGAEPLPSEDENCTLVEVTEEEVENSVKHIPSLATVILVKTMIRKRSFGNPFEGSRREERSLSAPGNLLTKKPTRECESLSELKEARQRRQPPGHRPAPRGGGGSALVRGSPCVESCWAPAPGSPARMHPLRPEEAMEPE
Outline: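 Live A375 melanoma cells were treated with compound at 5 or 0.5 μM. The cells were then lysed, and the lysates were labeled with a lysine-reactive ATP or ADP-biotin acyl probe (KiNativ). Inhibition is the compound's protection of each kinase labeling-site peptide from probe labeling, relative to untreated control.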

[5] = biological target: Serine/threonine-protein kinase Nek7 (Homo sapiens) (UniProt Q8TDX7); experiment: Inhibition of NEK7 ACT labeling site in human A-375 cells at 5 uM by KiNativ Profiling analysis relative to control
Serine/threonine-protein kinase Nek7 (Homo sapiens), sequence (Q8TDX7 whole entry, looked up): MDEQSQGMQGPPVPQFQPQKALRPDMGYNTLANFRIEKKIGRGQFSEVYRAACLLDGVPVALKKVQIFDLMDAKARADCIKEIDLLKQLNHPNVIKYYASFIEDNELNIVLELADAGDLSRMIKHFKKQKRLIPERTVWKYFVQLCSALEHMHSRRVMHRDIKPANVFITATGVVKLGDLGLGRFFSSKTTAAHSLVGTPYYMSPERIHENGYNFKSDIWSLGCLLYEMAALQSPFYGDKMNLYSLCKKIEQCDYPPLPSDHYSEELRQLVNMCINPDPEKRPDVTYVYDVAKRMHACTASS

[6] = biological target: Cyclin-dependent kinase 16 (Homo sapiens) (UniProt Q00536); experiment: Inhibition of PFTAIRE1 Lys1 labeling site in human A-375 cells at 0.5 uM by KiNativ Profiling analysis relative to control
Cyclin-dependent kinase 16 (Homo sapiens), sequence (Q00536 whole entry): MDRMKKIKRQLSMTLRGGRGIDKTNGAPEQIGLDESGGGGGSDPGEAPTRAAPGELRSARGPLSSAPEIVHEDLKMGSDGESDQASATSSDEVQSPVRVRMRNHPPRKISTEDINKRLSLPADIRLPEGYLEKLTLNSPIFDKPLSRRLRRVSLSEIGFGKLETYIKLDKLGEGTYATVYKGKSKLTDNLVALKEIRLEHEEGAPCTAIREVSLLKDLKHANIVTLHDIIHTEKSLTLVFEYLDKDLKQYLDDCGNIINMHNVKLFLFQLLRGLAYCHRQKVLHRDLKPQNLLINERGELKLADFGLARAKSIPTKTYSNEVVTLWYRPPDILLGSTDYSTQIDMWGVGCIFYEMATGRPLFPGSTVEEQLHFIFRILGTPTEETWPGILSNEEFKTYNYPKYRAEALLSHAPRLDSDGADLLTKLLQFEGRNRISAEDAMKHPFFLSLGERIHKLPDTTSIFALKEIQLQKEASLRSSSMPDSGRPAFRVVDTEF

[7] = biological target: T1, Serine/threonine-protein kinase Nek9 (Homo sapiens) (UniProt Q8TD19); experiment: Inhibition of NEK9 ACT labeling site in human A-375 cells at 0.5 uM by KiNativ Profiling analysis relative to control
T1 sequence (whole entry): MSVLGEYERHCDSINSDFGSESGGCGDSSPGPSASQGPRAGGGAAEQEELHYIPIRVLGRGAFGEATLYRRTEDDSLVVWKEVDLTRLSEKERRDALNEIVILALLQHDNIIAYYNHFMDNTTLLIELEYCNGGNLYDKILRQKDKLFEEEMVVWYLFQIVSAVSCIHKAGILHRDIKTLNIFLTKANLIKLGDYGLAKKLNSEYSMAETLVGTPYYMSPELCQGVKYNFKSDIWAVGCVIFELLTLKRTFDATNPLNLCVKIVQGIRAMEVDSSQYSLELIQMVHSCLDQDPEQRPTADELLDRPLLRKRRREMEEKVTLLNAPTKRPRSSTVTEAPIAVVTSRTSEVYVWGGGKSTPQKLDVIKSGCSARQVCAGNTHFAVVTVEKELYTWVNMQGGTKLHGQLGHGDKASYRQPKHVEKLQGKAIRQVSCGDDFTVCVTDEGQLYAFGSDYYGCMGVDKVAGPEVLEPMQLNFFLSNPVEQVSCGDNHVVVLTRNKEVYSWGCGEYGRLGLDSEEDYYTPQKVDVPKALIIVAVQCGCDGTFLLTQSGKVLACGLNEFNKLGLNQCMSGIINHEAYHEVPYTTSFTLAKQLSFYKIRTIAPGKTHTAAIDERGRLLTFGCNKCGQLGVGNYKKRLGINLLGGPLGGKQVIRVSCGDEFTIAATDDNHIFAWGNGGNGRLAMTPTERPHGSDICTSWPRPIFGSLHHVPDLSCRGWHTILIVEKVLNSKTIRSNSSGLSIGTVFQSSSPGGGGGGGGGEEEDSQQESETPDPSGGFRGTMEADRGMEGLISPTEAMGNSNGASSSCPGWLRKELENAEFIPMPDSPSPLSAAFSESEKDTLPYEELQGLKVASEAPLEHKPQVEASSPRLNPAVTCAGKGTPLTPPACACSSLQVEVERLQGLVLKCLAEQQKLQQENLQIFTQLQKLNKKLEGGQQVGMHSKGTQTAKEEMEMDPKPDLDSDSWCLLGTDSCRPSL

[8] = biological target: Epidermal growth factor receptor (Homo sapiens) (UniProt P00533); experiment: Inhibition of EGFR ACT labeling site harbouring LLGAEEKEYHAEGGKVPIK in human A-375 cells at 5 uM by KiNativ Profiling analysis relative to control
Epidermal growth factor receptor (Homo sapiens), sequence (P00533 whole entry): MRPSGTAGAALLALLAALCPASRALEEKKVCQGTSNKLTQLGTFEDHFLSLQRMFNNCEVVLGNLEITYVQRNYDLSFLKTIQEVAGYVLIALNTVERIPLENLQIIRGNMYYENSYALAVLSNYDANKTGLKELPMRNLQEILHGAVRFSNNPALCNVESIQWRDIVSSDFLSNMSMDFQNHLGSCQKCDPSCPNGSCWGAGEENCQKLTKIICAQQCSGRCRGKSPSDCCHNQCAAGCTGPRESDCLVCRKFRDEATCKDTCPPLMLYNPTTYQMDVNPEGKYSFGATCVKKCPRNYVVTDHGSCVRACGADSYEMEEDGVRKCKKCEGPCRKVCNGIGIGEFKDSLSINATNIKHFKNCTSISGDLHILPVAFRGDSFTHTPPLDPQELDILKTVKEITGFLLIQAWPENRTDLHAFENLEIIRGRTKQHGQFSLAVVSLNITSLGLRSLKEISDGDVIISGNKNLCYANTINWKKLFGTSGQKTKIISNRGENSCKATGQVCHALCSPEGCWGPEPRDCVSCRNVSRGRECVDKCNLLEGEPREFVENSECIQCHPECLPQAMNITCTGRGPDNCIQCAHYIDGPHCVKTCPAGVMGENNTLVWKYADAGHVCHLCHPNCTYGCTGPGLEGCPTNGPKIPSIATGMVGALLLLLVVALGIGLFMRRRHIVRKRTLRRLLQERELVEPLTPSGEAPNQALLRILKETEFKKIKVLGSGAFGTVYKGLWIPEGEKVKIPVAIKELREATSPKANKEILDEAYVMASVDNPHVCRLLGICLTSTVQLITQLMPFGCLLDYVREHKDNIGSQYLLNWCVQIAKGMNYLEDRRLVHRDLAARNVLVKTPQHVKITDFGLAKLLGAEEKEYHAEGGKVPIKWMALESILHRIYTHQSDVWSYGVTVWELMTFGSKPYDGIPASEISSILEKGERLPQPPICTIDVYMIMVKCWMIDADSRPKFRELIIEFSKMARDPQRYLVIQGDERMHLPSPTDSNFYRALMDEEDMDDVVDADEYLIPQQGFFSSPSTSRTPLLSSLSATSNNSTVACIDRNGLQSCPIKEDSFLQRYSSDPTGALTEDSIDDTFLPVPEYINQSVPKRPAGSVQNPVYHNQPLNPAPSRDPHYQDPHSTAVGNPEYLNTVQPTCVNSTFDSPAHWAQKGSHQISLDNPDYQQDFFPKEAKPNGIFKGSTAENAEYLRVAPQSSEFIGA
Outline: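 Live A375 melanoma cells were treated with compound at 0.5 or 5 μM, then lysed. Lysates were labeled with a lysine-reactive ATP or ADP-biotin probe. The read-out was protection of each kinase probe-labeling site from labeling, relative to control.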

[9] = biological target: Glycogen synthase kinase-3 alpha (Homo sapiens) (UniProt P49840); experiment: Inhibition of GSK3A Lys2 labeling site in human A-375 cells at 0.05 uM by KiNativ Profiling analysis relative to control
Glycogen synthase kinase-3 alpha (Homo sapiens), sequence (P49840 2-483 limits assumed): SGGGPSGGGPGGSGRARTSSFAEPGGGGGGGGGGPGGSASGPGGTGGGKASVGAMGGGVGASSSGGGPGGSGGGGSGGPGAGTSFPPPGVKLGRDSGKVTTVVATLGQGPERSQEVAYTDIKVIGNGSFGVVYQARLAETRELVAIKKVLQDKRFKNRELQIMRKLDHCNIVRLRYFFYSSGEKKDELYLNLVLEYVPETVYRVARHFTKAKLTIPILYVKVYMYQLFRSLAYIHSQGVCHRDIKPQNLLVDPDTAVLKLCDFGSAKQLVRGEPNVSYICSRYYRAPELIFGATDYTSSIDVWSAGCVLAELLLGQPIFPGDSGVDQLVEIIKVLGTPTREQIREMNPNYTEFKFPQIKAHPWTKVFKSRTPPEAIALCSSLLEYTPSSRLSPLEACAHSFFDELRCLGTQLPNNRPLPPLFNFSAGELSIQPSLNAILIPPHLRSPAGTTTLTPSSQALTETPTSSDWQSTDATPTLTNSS

[10] = biological target: Tyrosine-protein kinase Fer (Homo sapiens, UniProt P16591); experiment: Inhibition of FER Lys1 labeling site harbouring TSVAVKTCKEDLPQELKin human A-375 cells at 5 uM by KiNativ Profiling analysis relative to control
[11] = biological target: Serine/threonine-protein kinase WNK1 (Homo sapiens) (UniProt Q9H4A3); experiment: Inhibition of Wnk1 Lys2 labeling site in human A-375 cells at 0.05 uM by KiNativ Profiling analysis relative to control
[12] = biological target: Tyrosine-protein kinase ABL2 (Homo sapiens, UniProt P42684); experiment: Inhibition of ARG ACT labeling site in human A-375 cells at 0.5 uM by KiNativ Profiling analysis relative to control
Tyrosine-protein kinase ABL2, sequence (P42684 whole entry): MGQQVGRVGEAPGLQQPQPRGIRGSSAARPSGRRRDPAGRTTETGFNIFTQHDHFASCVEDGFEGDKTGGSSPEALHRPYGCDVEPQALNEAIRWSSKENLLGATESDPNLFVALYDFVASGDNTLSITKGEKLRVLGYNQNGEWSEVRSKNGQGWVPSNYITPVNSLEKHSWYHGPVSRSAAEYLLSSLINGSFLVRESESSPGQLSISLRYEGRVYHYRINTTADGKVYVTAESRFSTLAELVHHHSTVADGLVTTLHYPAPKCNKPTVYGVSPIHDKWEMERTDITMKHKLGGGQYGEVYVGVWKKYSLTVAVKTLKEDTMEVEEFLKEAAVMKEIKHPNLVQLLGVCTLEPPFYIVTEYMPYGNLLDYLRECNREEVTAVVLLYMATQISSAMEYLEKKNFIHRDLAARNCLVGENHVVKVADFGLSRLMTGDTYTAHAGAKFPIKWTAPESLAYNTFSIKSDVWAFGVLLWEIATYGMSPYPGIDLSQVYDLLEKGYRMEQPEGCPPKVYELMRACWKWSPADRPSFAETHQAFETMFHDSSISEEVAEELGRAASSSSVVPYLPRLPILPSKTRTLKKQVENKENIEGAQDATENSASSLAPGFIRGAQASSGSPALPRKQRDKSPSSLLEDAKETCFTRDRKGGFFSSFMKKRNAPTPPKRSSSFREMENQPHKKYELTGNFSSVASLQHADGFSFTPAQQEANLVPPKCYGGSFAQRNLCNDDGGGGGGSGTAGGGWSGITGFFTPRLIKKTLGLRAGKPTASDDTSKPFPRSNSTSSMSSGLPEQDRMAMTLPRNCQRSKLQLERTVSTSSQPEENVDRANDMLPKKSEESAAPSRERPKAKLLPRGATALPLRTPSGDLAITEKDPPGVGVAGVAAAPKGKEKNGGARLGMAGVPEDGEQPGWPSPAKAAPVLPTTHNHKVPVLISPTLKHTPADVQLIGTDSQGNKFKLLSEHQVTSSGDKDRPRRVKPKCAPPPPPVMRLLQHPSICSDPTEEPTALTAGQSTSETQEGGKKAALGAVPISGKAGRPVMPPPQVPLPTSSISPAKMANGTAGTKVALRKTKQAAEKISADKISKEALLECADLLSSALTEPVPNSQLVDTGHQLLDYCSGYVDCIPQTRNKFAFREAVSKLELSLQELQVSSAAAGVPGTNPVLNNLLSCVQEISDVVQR
Outline: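 Intact A375 melanoma cells were treated with compound at 5 or 0.5 μM, then lysed. Lysate kinases were labeled with a lysine-reactive ATP or ADP-biotin probe (KiNativ). Inhibition is read as protection of each kinase labeling site from probe labeling.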

[13] = biological target: Protein kinase C beta type (Homo sapiens) (UniProt P05771); experiment: Inhibition of PKCb Lys2 labeling site in human A-375 cells at 0.05 uM by KiNativ Profiling analysis relative to control
[14] = biological target: Serine/threonine-protein kinase SMG1 (Homo sapiens) (UniProt Q96Q15); experiment: Inhibition of SMG1 ATP labeling site harbouring SYPYLFKGLEDLHLDER in human A-375 cells at 0.05 uM by KiNativ Profiling analysis relative to control

Compound	inhibition [1] [%]	inhibition [2] [%]	inhibition [3] [%]	inhibition [4] [%]	inhibition [5] [%]	inhibition [6] [%]	inhibition [7] [%]	inhibition [8] [%]	inhibition [9] [%]	inhibition [10] [%]	inhibition [11] [%]	inhibition [12] [%]	inhibition [13] [%]	inhibition [14] [%]
CCN1CCN(Cc2ccc(NC(=O)c3ccc(C)c(/C=C/c4cnc5[nH]ccc5c4OC)c3)cc2C(F)(F)F)CC1	-4.3	13.3	82.6	3.9	-6.2	11.9	-3.8	-7.4	14.4	77.9	7.1	> 98	58	31.7
CCN1CCN(Cc2ccc(NC(=O)c3ccc(C)c(Oc4ccnc5[nH]ccc45)c3)cc2C(F)(F)F)CC1	6.9	4.9	79.2	34.8	-3.5	41.3	-2.4	0.7	0.3	98.1	-3.5	> 95	45.3	15.6
